High-throughput results from PubChem BioAssay.
Shown are actives, neighbours in structure and some others; about 4.6% of the full set was active somewhere.
CHO parental Ca: signal in parental CHO cells, OX1R antagonist counter-screen; parental CHO-K1, ATP-induced calcium, Fluo-8 fluorescence; inhibition, % at 5.6 µM; actives 0.63% (n = 330,000); AID 463079;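 active means inhibition above that plate's mean sample inhibition plus 3 SD, cut at about 26% in these data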;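 further: 0% = ATP-challenged DMSO wells and 100% = DMSO wells without ATP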
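test system = CHO parental line | reagent = ATP stimulus | measured by = intracellular calcium via Fluo-8 no-wash fluorescent dye | control set = ATP and no-ATP DMSO wells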
TAAR1 agonist: agonists of human TAAR1 | activation, % at 3 µM | actives 0.99% (n = 360,000) | CHO RD-HGA16 TAAR1, Fluo-8 calcium fluorescence; vehicle wells 0%, saturating PEA agonist 100%;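 active means activation above the mean activation of all test compounds in the run plus 3 SD, cut at about 38% in these data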
Target sequence (Q96RJ0 whole entry, looked up): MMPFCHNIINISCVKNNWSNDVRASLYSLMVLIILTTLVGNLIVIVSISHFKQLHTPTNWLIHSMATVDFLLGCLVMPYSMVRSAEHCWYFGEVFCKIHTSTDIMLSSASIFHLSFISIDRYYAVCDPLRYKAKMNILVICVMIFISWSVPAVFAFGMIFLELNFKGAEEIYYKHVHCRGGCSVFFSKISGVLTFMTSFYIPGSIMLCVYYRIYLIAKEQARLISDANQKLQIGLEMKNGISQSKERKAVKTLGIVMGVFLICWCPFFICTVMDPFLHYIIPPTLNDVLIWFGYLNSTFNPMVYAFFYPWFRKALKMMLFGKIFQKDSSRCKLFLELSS
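Test system: RD-HGA16 (CHO) cells co-expressing Gα16 and hTAAR1 | Doses: Single dose, 3 µM | Schedule: 17-24 h seeding, 75 min 37 °C dye, 30 min RT | Evaluation: % activation from peak over basal fluorescence ratio, DMSO-to-PEA scaled | Technique: Kinetic Fluo-8 calcium fluorescence | Benchmarks: Low control DMSO, high control PEA (EC100)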
TAAR1 antag: human TAAR1 antagonism. Q96RJ0. CHO RD-HGA16 TAAR1, Fluo-8 calcium fluorescence, antagonist. inhibition, % at 3 µM. actives 1.5% (n = 360,000). AID 624466;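 active means inhibition above a per-plate cutoff, the mean inhibition of test compounds on that plate plus 3 SD, cut at about 49% in these data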;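 further: 0% = DMSO plus EC80 beta-PEA response and 100% = DMSO alone without agonist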
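Test system – hTAAR1-expressing CHO RD-HGA16 cells, Gα16-coupled · Also added – β-PEA at EC80 concentration, post-compound challenge · Compound – 3 µM, single point · Incubation – dye loading 75 min at 37 °C, then 30 min room temperature · Measured by – Fluo-8 intracellular calcium dye fluorescence, real-time kinetic reads · Benchmarks – vehicle and agonist controls · Replicates – singlicate, one well per test compound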
OX1R antag-1: blocks the human orexin 1 receptor; O43613; OX1R-expressing cells, FRET antagonist read-out; inhibition, % at 6.6 µM; actives 1.8% (n = 330,000); AID 485270; in the data active means inhibition mostly above about 38%, no sharp cut-off; inactive means mostly below about 40%;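 further: 0% = agonist challenge alone and 100% = reference antagonist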
OX1R antag-2: human HCRTR1 antagonism. CHO/OX1R cells, Fluo-8 calcium fluorescence, orexin A. AID 434989. inhibition, % at 5 µM. actives 0.43% (n = 330,000). O43613;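 active means inhibition above its plate's threshold, mean inhibition of all tested compounds on the plate plus 3 SD, cut at about 37% in these data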;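 further: 0% = orexin A challenge wells and 100% = SB-334867-A antagonist wells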
GPR7 antag: antagonists of human GPR7 (neuropeptides B/W receptor 1) | P48145 | GPR7-expressing cells, fluorescence antagonist assay | inhibition, % at 4.4 µM | actives 1.1% (n = 290,000) | AID 1861; in the data active means inhibition above about 16%, passing the limit was not always enough;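 further: cells stimulated with the agonist NPW; 0% = agonist with vehicle and 100% = vehicle without agonist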
Target sequence (P48145 whole entry, looked up): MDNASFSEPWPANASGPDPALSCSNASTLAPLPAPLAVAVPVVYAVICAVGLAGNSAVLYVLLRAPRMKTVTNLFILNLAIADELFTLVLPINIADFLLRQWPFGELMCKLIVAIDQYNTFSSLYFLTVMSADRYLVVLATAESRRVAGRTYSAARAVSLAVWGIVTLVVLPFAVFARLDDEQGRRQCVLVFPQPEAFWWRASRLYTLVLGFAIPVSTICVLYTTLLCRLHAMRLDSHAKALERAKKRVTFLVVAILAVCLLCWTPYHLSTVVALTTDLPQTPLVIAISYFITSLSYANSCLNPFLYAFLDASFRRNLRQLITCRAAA
Active calls of the source: *.

CCOC(=O)c1sc(NC(=O)c2cc(-c3ccc(C)cc3)nc3ccccc23)c(C#N)c1C was read as CHO parental Ca -6, TAAR1 agonist 10, TAAR1 antag 5, OX1R antag-1 6, OX1R antag-2 -17 and GPR7 antag -12.
For CCOCCCNC(=O)C(c1ccc(OC)cc1)N(Cc1ccc2c(c1)OCO2)C(=O)c1ccccn1 (centres undefined) the results were CHO parental Ca -13, TAAR1 agonist 6, TAAR1 antag -4, OX1R antag-1 17, OX1R antag-2 -24 and GPR7 antag -7.
`COCCNC(=O)c1ccc(-c2ccc(OC)cc2C)c2ccoc12` gave TAAR1 agonist 0 and TAAR1 antag -50.
For Cc1c(Cl)cccc1NC(=S)N1CCCN(Cc2ccccc2F)C1 the results were CHO parental Ca 16, TAAR1 agonist 12, TAAR1 antag 9, OX1R antag-1 3, OX1R antag-2 25 and GPR7 antag -6.
O=C(c1cccc(NS(=O)(=O)c2cccc(C(F)(F)F)c2)c1)N1CCOCC1 was read as CHO parental Ca 7, TAAR1 agonist 1, TAAR1 antag -18, OX1R antag-1 6, OX1R antag-2 -7 and GPR7 antag -7.
`COc1ccc(C(=O)c2ccc([N+](=O)[O-])cc2)cc1S(=O)(=O)N1CCC(C(=O)O)CC1` gave CHO parental Ca -4, TAAR1 agonist 1, TAAR1 antag -12, OX1R antag-1 53*, OX1R antag-2 -14 and GPR7 antag -6.
`O=C(COc1ccc(-n2cnnn2)cc1)Nc1ccc(F)c(F)c1F` gave CHO parental Ca 30*, TAAR1 agonist 8, TAAR1 antag 18, OX1R antag-1 2 and OX1R antag-2 -73.
CCOc1ccc(S(=O)(=O)N/N=C2/CC(c3ccccc3)Oc3ccccc32)cc1 (centres undefined) was read as CHO parental Ca -16, TAAR1 agonist 14, TAAR1 antag 28, OX1R antag-1 -3, OX1R antag-2 -26 and GPR7 antag 0.
`O=[N+]([O-])c1ccc(N2CCOCC2)cn1` gave CHO parental Ca -3, TAAR1 agonist 2, TAAR1 antag 13, OX1R antag-1 40*, OX1R antag-2 -16 and GPR7 antag -3.
For Cc1cccc(NC(=O)c2ccccc2O)c1C the results were CHO parental Ca -3, TAAR1 agonist 6, TAAR1 antag 8, OX1R antag-1 20, OX1R antag-2 -3 and GPR7 antag 12.
For CC(Sc1n[nH]c(-c2ccccc2)n1)C(=O)c1c(N)n(C)c(=O)n(C)c1=O (centres undefined) the results were CHO parental Ca -23, TAAR1 agonist 3, TAAR1 antag -14, OX1R antag-1 22 and OX1R antag-2 -13.
Screening Cn1c(=O)c2c(SCC(=O)N3CCOCC3)nc(-c3ccccc3F)nc2n(C)c1=O returned CHO parental Ca -6, TAAR1 agonist 1, TAAR1 antag -23, OX1R antag-1 26, OX1R antag-2 -7 and GPR7 antag -10.
Cc1ccc(C(=O)N/C(=C\c2ccco2)C(=O)NCCc2c[nH]c3ccccc23)cc1 was read as CHO parental Ca -11, TAAR1 agonist 1, TAAR1 antag 7, OX1R antag-1 36, OX1R antag-2 5 and GPR7 antag -10.
`CN(NS(=O)(=O)c1ccc(Cl)cc1)c1nc(C(F)(F)F)nc2ccccc12` gave CHO parental Ca 4, TAAR1 agonist 5, TAAR1 antag -15, OX1R antag-1 55*, OX1R antag-2 -21 and GPR7 antag -2.
`O=C(/C=C/Nc1ccccc1)c1ccc(Oc2ncccn2)cc1` gave CHO parental Ca -11, TAAR1 agonist 43*, TAAR1 antag -29, OX1R antag-1 4, OX1R antag-2 -24 and GPR7 antag 4.
Screening COc1ccc(CNC(=O)CN(c2ccc(C(C)C)cc2)S(=O)(=O)c2c(C)noc2C)cc1 returned CHO parental Ca -26, TAAR1 agonist 2, TAAR1 antag -18, OX1R antag-1 9, OX1R antag-2 -27 and GPR7 antag 7.
For O=C(CCN1C(=O)/C(=C\c2ccccc2)SC1=S)NNC(=O)c1ccccc1O the results were CHO parental Ca 3, TAAR1 agonist 8, TAAR1 antag -19, OX1R antag-1 64*, OX1R antag-2 10 and GPR7 antag -17.
O=C(CC1Sc2ccccc2NC1=O)OC(C(=O)NCCc1ccccc1)c1cccnc1 (centres undefined) was read as CHO parental Ca -9, TAAR1 agonist 23, TAAR1 antag 53*, OX1R antag-1 8, OX1R antag-2 -11 and GPR7 antag -6.
Screening Cc1c(Cc2ccc3c(c2)OCO3)sc(NC(=O)C(C)(C)C)c1C#N returned CHO parental Ca -7, TAAR1 agonist 0, TAAR1 antag 47, OX1R antag-1 15, OX1R antag-2 -26 and GPR7 antag 6.
For Cc1ccc(OCc2nnc(SCc3nc4ccccc4[nH]3)n2Cc2ccco2)cc1 the results were CHO parental Ca 32*, TAAR1 agonist 10, TAAR1 antag 36, OX1R antag-1 62, OX1R antag-2 36 and GPR7 antag -2.
Screening C=CC[C@H](CC(=O)N(CCO)Cc1ccccc1)C(=O)N[C@@H](C)COC(=O)[C@@H](CC=C)Cc1ccc(F)cc1 returned CHO parental Ca -17, TAAR1 agonist 20, TAAR1 antag 54*, OX1R antag-1 25 and OX1R antag-2 3.
`O=C(N/C=C/n1cnc2cc(C(F)(F)F)ccc21)c1ccccc1` gave CHO parental Ca 51*, TAAR1 agonist -1, TAAR1 antag 1, OX1R antag-1 26, OX1R antag-2 -51 and GPR7 antag -4.
`Cc1noc(C)c1CN1C(=O)c2ccc([N+](=O)[O-])cc2C1=O` gave CHO parental Ca -5, TAAR1 agonist -1, TAAR1 antag 7, OX1R antag-1 53*, OX1R antag-2 -15 and GPR7 antag -6.
O=C(c1cc(-c2ccncc2)nc2ccccc12)N1CCOCC1 was read as TAAR1 agonist 1 and TAAR1 antag 11.
For CCc1ccc(NC(=S)N2CCC(NC(=O)c3ccccc3)CC2)cc1 the results were CHO parental Ca -16, TAAR1 agonist -4, TAAR1 antag -7, OX1R antag-1 19, OX1R antag-2 -16 and GPR7 antag -3.
For Cc1ccc(C(=O)Oc2cc(N)n(S(=O)(=O)c3ccc(F)cc3)n2)cc1 the results were CHO parental Ca -28, TAAR1 agonist 7, TAAR1 antag -35, OX1R antag-1 34, OX1R antag-2 -35 and GPR7 antag -1.
Screening Cc1ccccc1OCC(=O)Nc1ccc(N2CCN(C(=O)c3ccco3)CC2)cc1 returned CHO parental Ca -5, TAAR1 agonist 16, TAAR1 antag 60*, OX1R antag-1 11, OX1R antag-2 2 and GPR7 antag 0.
Screening CCn1c(=O)n(CC)c2cc(S(=O)(=O)Nc3cc(C)cc(C)c3C#N)ccc21 returned CHO parental Ca -6, TAAR1 agonist 8, TAAR1 antag 0, OX1R antag-1 10, OX1R antag-2 -18 and GPR7 antag 4.
